Assay results taken from ChEMBL document CHEMBL4270573, “Novel nicotinoyl pyrazoline derivates bearing N-methyl indole moiety as antitumor agents: Design, synthesis and evaluation” (Eur J Med Chem, 2018).
Active and inactive are the calls of the source. The rule behind the calls is not given here.

Key:
HeLa [1] = experiment: Growth inhibition of human HeLa cells after 48 hrs by MTT assay; type: functional
Method in brief: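 Proliferation read-out; GI50 taken as the concentration giving 50% reduction of cancer cell proliferation.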

HeLa [2] = experiment: Cell cycle arrest in human HeLa cells assessed as accumulation at G2/M phase after 6 to 24 hrs by propidium iodide staining based flow cytometric analysis; type: functional
Method in brief: (§1)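 HepG2 and HeLa cells were exposed to 0, 0.020, 0.040, 0.060, 0.080 or 0.10 µM for 6, 12 or 24 h. DNA content was stained with propidium iodide and analysed by flow cytometry to give the percentage of cells in G0/G1, S and G2/M phases; sub-G1 cells were also recorded.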

HeLa [3] = experiment: Cell cycle arrest in human HeLa cells assessed as accumulation at G0/G1 phase at 0.080 uM after 24 hrs by propidium iodide staining based flow cytometric analysis (reference value: 66.26%); type: functional; method in brief: as §1
HepG2 [4] = experiment: Cell cycle arrest in human HepG2 cells assessed as accumulation at G2/M phase at 0.020 uM after 24 hrs by propidium iodide staining based flow cytometric analysis (reference value: 20.17%); type: functional; method in brief: as §1
HepG2 [5] = experiment: Cell cycle arrest in human HepG2 cells assessed as accumulation at G0/G1 phase at 0.040 uM after 24 hrs by propidium iodide staining based flow cytometric analysis (reference value: 55.63%); type: functional; method in brief: as §1
HepG2 [6] = experiment: Cell cycle arrest in human HepG2 cells assessed as accumulation at G0/G1 phase at 0.060 uM after 24 hrs by propidium iodide staining based flow cytometric analysis (reference value: 55.63%); type: functional; method in brief: as §1
HeLa [7] = experiment: Induction of apoptosis in human HeLa cells assessed as late apoptotic cells at 0.020 uM after 24 hrs by Annexin V-FITC/propidium iodide staining based flow cytometric analysis (reference value: 4.98%); type: functional
Method in brief: (§2)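 HepG2 and HeLa cells were exposed to 0, 0.02, 0.040, 0.060, 0.080 and 0.10 µM for 6, 12 and 24 h. Cells were double-stained with Annexin V-FITC/PI and read by flow cytometry. Apoptotic rate was the percentage of FITC-positive cells, counting early plus late apoptotic.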

HeLa [8] = experiment: Induction of apoptosis in human HeLa cells assessed as viable cells at 0.020 uM after 24 hrs by Annexin V-FITC/propidium iodide staining based flow cytometric analysis (reference value: 88.6%); type: functional; conditions: read-out: Activity; method in brief: as §2
HeLa [9] = experiment: Induction of apoptosis in human HeLa cells assessed as viable cells at 0.040 uM after 24 hrs by Annexin V-FITC/propidium iodide staining based flow cytometric analysis (reference value: 88.6%); type: functional; conditions: read-out: Activity; method in brief: as §2
HeLa [10] = experiment: Induction of apoptosis in human HeLa cells assessed as viable cells at 0.10 uM after 24 hrs by Annexin V-FITC/propidium iodide staining based flow cytometric analysis (reference value: 88.6%); type: functional; conditions: read-out: Activity; method in brief: as §2
HepG2 [11] = experiment: Induction of apoptosis in human HepG2 cells assessed as necrotic cells at 0.020 uM after 24 hrs by Annexin V-FITC/propidium iodide staining based flow cytometric analysis (reference value: 0.270%); type: functional; method in brief: as §2
HepG2 [12] = experiment: Induction of apoptosis in human HepG2 cells assessed as viable cells at 0.020 uM after 24 hrs by Annexin V-FITC/propidium iodide staining based flow cytometric analysis (reference value: 94.5%); type: functional; conditions: HepG2, 24 h, read-out: Activity; method in brief: as §2
HepG2 [13] = experiment: Induction of apoptosis in human HepG2 cells assessed as late apoptotic cells at 0.040 uM after 24 hrs by Annexin V-FITC/propidium iodide staining based flow cytometric analysis (reference value: 2.93%); type: functional; method in brief: as §2
HepG2 [14] = experiment: Induction of apoptosis in human HepG2 cells assessed as early apoptotic cells at 0.080 uM after 24 hrs by Annexin V-FITC/propidium iodide staining based flow cytometric analysis (reference value: 2.31%); type: functional; method in brief: as §2
HepG2 [15] = experiment: Induction of apoptosis in human HepG2 cells assessed as late apoptotic cells at 0.080 uM after 24 hrs by Annexin V-FITC/propidium iodide staining based flow cytometric analysis (reference value: 2.93%); type: functional; method in brief: as §2
HepG2 [16] = experiment: Induction of apoptosis in human HepG2 cells assessed as necrotic cells at 0.10 uM after 24 hrs by Annexin V-FITC/propidium iodide staining based flow cytometric analysis (reference value: 0.270%); type: functional; method in brief: as §2
HeLa [17] = experiment: Antitumor activity against human HeLa cells xenografted in nude mouse assessed as tumor weight at 20 mg/kg, ip after 14 days (reference value: 1.54 g); type: functional
Mus musculus [18] = experiment: Toxicity in nude mouse xenografted with human HeLa cells assessed as change in mouse heart weight at 10 to 20 mg/kg, ip after 14 days; type: organism-based; conditions: in vivo, 336 h
HepG2 [19] = experiment: Cell cycle arrest in human HepG2 cells assessed as accumulation at G2/M phase at 0.020 to 0.10 uM after 6 to 24 hrs by propidium iodide staining based flow cytometric analysis relative to control; type: functional; method in brief: as §1
[20] = Selectivity index, ratio of CC50 for HEK293T cells to GI50 for human HeLa cells; type: toxicity; conditions: HEK293T cells and HeLa cells, read-out: Selectivity Index
Method in brief: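 Ratio CC50/GI50: CC50 is the concentration reducing non-tumour 293T cell proliferation by 50%; GI50 is the concentration reducing cancer cell proliferation by 50%.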

Tubulin (Homo sapiens) [21] = target: T1, Tubulin (Homo sapiens) (UniProt P68371+Q9H4B7+P0DPH7+P68366+Q13509+Q71U36+P04350+Q3ZCM7+P07437+P68363+Q9BQE3+Q6PEY2+Q13885+Q9BVA1+Q9BUF5); experiment: Inhibition of tubulin polymerization in human HepG2 cells assessed as multinucleated cell formation at 0.04 to 0.1 uM after 12 hrs by DAPI staining based immunofluorescence confocal laser scanning microscopic analysis
Tubulin (Homo sapiens) [22] = target: T1, Tubulin (Homo sapiens); experiment: Inhibition of tubulin polymerization in human HepG2 cells assessed as mitotic catastrophe formation at 0.04 to 0.1 uM after 12 hrs by DAPI staining based immunofluorescence confocal laser scanning microscopic analysis; type: cell-based
Mus musculus [23] = experiment: Hepatotoxicity in nude mouse xenografted with human HeLa cells assessed as cellular inflammatory infiltration in liver at 10 to 20 mg/kg, ip after 14 days by hematoxylin and eosin staining based microscopic analysis; type: toxicity, organism-based; conditions: in vivo, 336 h
Method in brief: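 HeLa xenograft nude mice with tumours near 100 mm³, randomised to four groups of 28 mice in total. Dosing was intraperitoneal: vehicle, CA-4 10 mg/kg, or test compound at 10 or 20 mg/kg, continued for 14 days. Heart, liver, kidney and spleen were then H&E-stained and examined for inflammatory infiltration, edema, necrosis and cell morphology.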

Mus musculus [24] = experiment: Nephrotoxicity in nude mouse xenografted with human HeLa cells assessed as edema in kidney at 10 to 20 mg/kg, ip after 14 days by hematoxylin and eosin staining based microscopic analysis; type: toxicity, organism-based; conditions: in vivo, 336 h
Mus musculus [25] = experiment: Cardiotoxicity in nude mouse xenografted with human HeLa cells assessed as edema in heart at 10 to 20 mg/kg, ip after 14 days by hematoxylin and eosin staining based microscopic analysis; type: toxicity, organism-based; conditions: in vivo, 336 h
Method in brief: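 Excised tumours and heart, liver, kidney and spleen were H&E-stained and examined microscopically. Tumour scoring covered cell arrangement and necrosis. Organ scoring covered inflammatory infiltration, edema, necrosis and cell morphology.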

Mus musculus [26] = experiment: Toxicity in nude mouse xenografted with human HeLa cells assessed as ulceration at 10 to 20 mg/kg, ip after 14 days; type: organism-based; conditions: in vivo, 336 h
Mus musculus [27] = experiment: Nephrotoxicity in nude mouse xenografted with human HeLa cells assessed as morphological changes in kidney cells at 10 to 20 mg/kg, ip after 14 days by hematoxylin and eosin staining based microscopic analysis; type: toxicity, organism-based; conditions: in vivo, 336 h

## COc1cccc(C2=NN(C(=O)c3ccc(C)nc3)C(c3cn(C)c4ccc(OC)cc34)C2)c1 (configuration not stated)
HeLa [1]
  GI50: 34 nM
HeLa [2]
  Activity: Dose-dependent effect
HeLa [3]
  Activity: 5.36%
HepG2 [4]
  Activity: 24.3%
HepG2 [5]
  Activity: 28.39%
HepG2 [6]
  Activity: 15.79%
HeLa [7]
  Activity: 7.98%
HeLa [8]
  viability at 0.02 µM: 88.7%
HeLa [9]
  viability at 0.04 µM: 84.5%
HeLa [10]
  viability at 0.1 µM: 58.2%
HepG2 [11]
  Activity: 0.771%
HepG2 [12]
  viability at 0.02 µM: 92.9%
HepG2 [13]
  Activity: 6.24%
HepG2 [14]
  Activity: 9.61%
HepG2 [15]
  Activity: 6.01%
HepG2 [16]
  Activity: 2.46%
HeLa [17]
  Activity: 0.53 g
Mus musculus [18]
  Activity: Non-Toxic
HepG2 [19]
  Activity: >60%
[20]
  selectivity ratio: 3 to 10
Tubulin (Homo sapiens) [21]
  inhibition: Active
Tubulin (Homo sapiens) [22]
  inhibition: Active
Mus musculus [23]
  Activity: Non-Toxic
Mus musculus [24]
  Activity: Non-Toxic
Mus musculus [25]
  Activity: Non-Toxic
Mus musculus [26]
  Activity: Non-Toxic
Mus musculus [27]
  Activity: Non-Toxic
